Experimental data from ChEMBL document CHEMBL4350958, “Rational Design of Short Peptide Variants by Using Kunitzin-RE, an Amphibian-Derived Bioactivity Peptide, for Acquired Potent Broad-Spectrum Antimicrobial and Improved Therapeutic Potential of Commensalism Coinfection of Pathogens” (J Med Chem, 2019).

Assays:
[1] = Conformational stability in sodium dodecyl sulfate at 35 uM by CD spectra analysis; format: physicochemical
Method in brief: (§1)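 CD spectra from 190 to 250 nm of peptide at 35 μM in 10 mM PBS, 30 mM SDS micelles or 50% TFE, recorded in a 1.0-mm quartz cell. Ellipticity was converted to mean residue ellipticity. Three independent scans, each averaged over more than 3 runs.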

[2] = tested on: Escherichia coli; experiment: Antibacterial activity against Escherichia coli K99 measured after 24 hrs; format: functional
Method in brief: (§2)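 Broth microdilution adapted from NCCLS. Mid-log bacteria were diluted in MHB to a final (0.5–1) × 10^5 CFU mL−1. Peptides were serially diluted in 0.2% BSA and mixed with an equal volume of cells. After 24 h at 37 °C, MIC was read at A492 as the lowest concentration inhibiting 95% of growth. At least three independent experiments, each with three technical replicates.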

[3] = tested on: Candida parapsilosis; experiment: Antifungal activity against Candida parapsilosis cgmcc2.3989 measured after 48 hrs by broth microdilution method; format: functional
Method in brief: (§3)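 Modified CLSI M27-A2 microdilution. Yeast colonies were diluted in MOPS-buffered RPMI 1640 to a final (0.5–1) × 10^3 CFU mL−1 and mixed with an equal volume of peptide serially diluted in 0.2% BSA. After 48 h at 28 °C, MIC was read at A492 as the lowest concentration inhibiting 95% of growth. At least three independent experiments, each with three technical replicates.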

[4] = tested on: Staphylococcus aureus; experiment: Antibacterial activity against Staphylococcus aureus ATCC 29213 measured after 18 to 24 hrs in presence of KCl; format: functional
[5] = tested on: Candida albicans; experiment: Antifungal activity against Candida albicans cgmcc2.2086 measured after 48 hrs in presence of ZnCl by broth microdilution method; format: functional
[6] = tested on: Escherichia coli; experiment: Antibacterial activity against Escherichia coli K88 measured after 24 hrs; format: functional; method in brief: as §2
[7] = tested on: Escherichia coli; experiment: Antibacterial activity against Escherichia coli ATCC 25922 measured after 18 to 24 hrs in presence of NaCl; format: functional
[8] = Conformational stability in 50% trifluoro-ethyl alcohol assessed as alpha-helical structural propensity by measuring absorption spectra at minimum dichroic band at 35 uM by CD spectra analysis; format: physicochemical; method in brief: as §1
[9] = Therapeutic index, ratio of MHC10 for hemolytic activity in human RBC to MIC95 against Escherichia coli ATCC 25922; format: toxicity; conditions: human red blood cells (erythrocytes), pooled result: one value given for 9 cell lines, strains, targets or settings, read-out: TI
Method in brief: (§4)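 Therapeutic index = MHC divided by MIC. MHC is the lowest concentration giving >10% lysis of human RBC (1 h, 37 °C, 1-128 µM, A576). MIC is 95% growth inhibition by broth microdilution: bacteria in MHB 24 h at 37 °C; Candida in MOPS-buffered RPMI 1640 at (0.5–1) × 10^3 CFU mL−1, 48 h at 28 °C.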

[10] = Therapeutic index, ratio of MHC10 for hemolytic activity in human RBC to MIC95 against Staphylococcus aureus ATCC 25923; format: toxicity; conditions: human red blood cells (erythrocytes), read-out: TI; method in brief: as §4
[11] = tested on: Candida tropicalis; experiment: Antifungal activity against Candida tropicalis cgmcc2.1975 measured after 48 hrs by broth microdilution method; format: functional; method in brief: as §3
[12] = tested on: Staphylococcus aureus; experiment: Antibacterial activity against Staphylococcus aureus ATCC 29213 measured after 18 to 24 hrs in presence of MgCl2; format: functional
[13] = tested on: Escherichia coli; experiment: Antibacterial activity against Escherichia coli ATCC 25922 measured after 18 to 24 hrs in presence of FeCl3; format: functional
[14] = tested on: Escherichia coli; experiment: Bactericidal activity against Escherichia coli K88 incubated for 24 hrs followed by replating on agar plate and measured after overnight incubation; format: functional; conditions: for MBC: K88, 24 h, read-out: MBC>99.9
Method in brief: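 Mid-log bacteria diluted in MHB to (0.5–1) × 10^5 CFU/mL and mixed 1:1 with peptide serially diluted in 0.2% BSA. After 24 h at 37 °C, 50 μL of each mixture was plated on agar and incubated overnight. MBC taken as the lowest concentration killing >99.9% of cells. At least three independent experiments, each with three technical replicates.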

[15] = tested on: Salmonella typhimurium; experiment: Antibacterial activity against Salmonella typhimurium ATCC 14028 measured after 24 hrs; format: functional, Salmonella enterica subsp. enterica serovar Typhimurium; method in brief: as §2
[16] = tested on: Salmonella enterica subsp. enterica serovar Pullorum; experiment: Antibacterial activity against Salmonella pullorum ATCC 7913 measured after 24 hrs; format: functional; method in brief: as §2
[17] = tested on: Candida parapsilosis; experiment: Fungicidal activity against Candida parapsilosis cgmcc2.3989 incubated for 48 hrs followed by replating on YM agar plate and measured after 48 hrs; format: functional
Method in brief: (§5)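 Yeast diluted in MOPS-buffered RPMI 1640 to (0.5–1) × 10^3 CFU/mL (CLSI M27-A2, modified) and mixed 1:1 with peptide serially diluted in 0.2% BSA. After 48 h at 28 °C, 50 μL per well was plated on YM agar and incubated 48 h at 28 °C. MFC taken as the lowest concentration killing ≥99.9% of cells. Three or more independent experiments, triplicate wells.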

[18] = tested on: Lipid bilayer; experiment: Induction of membrane disruption in PG/CL/PE large unilamellar vesicles assessed as calcein-entrapped liposome leakage at 64 uM after 15 mins by spectrofluorophotometric assay relative to control
Method in brief: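 Calcein (70 mM)-loaded LUVs of PG/CL/PE (2:1:7 w/w/w, E. coli membrane mimic), made by freeze-thaw and 100-nm extrusion, free dye removed on Sephadex G-50. LUVs (100 μM) exposed to peptide (1–64 μM) for 15 min. Leakage read at ex 490/em 520 nm: liposomes alone are background, Triton X-100 is 100%. Independent triplicates.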

[19] = Conformational stability in sodium dodecyl sulfate assessed as beta-sheet conformation by measuring absorption spectra at maximum dichroic band at 35 uM by CD spectra analysis; format: physicochemical; method in brief: as §1
[20] = tested on: Lipopolysaccharide (LPS); experiment: Displacement of BODIPY-TR-cadaverine from Escherichia coli O111:B4 LPS after 1 hr by spectrofluorophotometric method
Method in brief: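 LPS from E. coli O111:B4 (50 μg/mL) preincubated 4 h with BODIPY-TR-cadaverine (5 μg/mL) in 50 mM Tris, pH 7.4. Mixed with equal volume of peptide (1-64 µM) and incubated 1 h at 37 °C, then fluorescence read. %ΔF = (Fobs−F0)/(F100−F0)×100, with 10 μg mL-1 polymyxin B defining F100. Three technical replicates per experiment.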

[21] = tested on: Candida albicans; experiment: Fungicidal activity against Candida albicans cgmcc2.2086 incubated for 48 hrs followed by replating on YM agar plate and measured after 48 hrs; format: functional; method in brief: as §5
[22] = Conformational stability in sodium dodecyl sulfate assessed as beta-sheet conformation by measuring absorption spectra at minimum dichroic band at 35 uM by CD spectra analysis; format: physicochemical; method in brief: as §1
[23] = Lodderomyces parapsilosis, cgmcc2.3989, 48 h
[24] = Salmonella enterica, ATCC 14028, 24 h
[25] = Salmonella enterica subsp. enterica serovar Typhimurium

Row | Substance | Stability [1] | MIC95 ([2]; K99, 24 h) [µM] | MIC95 [3, 23] [µM] | MIC95 [4] [µM] | MIC95 ([5]; cgmcc2.2086, 48 h) [µM] | MIC95 ([6]; K88, 24 h) [µM] | MIC95 [7] [µM] | Activity [8] [nm] | selectivity ratio [9] | selectivity ratio [10] | MIC95 ([11]; cgmcc2.1975, 48 h) [µM] | MIC95 [12] [µM] | MIC95 [13] [µM] | MBC [14] [µM] | MIC95 [15, 24] [µM] | MFC<=99.9 [17] [µM] | further results
1 | H-AARIILRGRFR-NH2 | Unstable | 2 | 64 | 8 | > 128 | 2 | 64 | 208 to 222 | 54.3 | 26.9 | 16 | 16 | 4 | 4 | 4 | – | –
2 | GENTAMICIN | – | – | – | 1 | – | – | 4 | – | – | – | – | 1 | 1 | – | – | – | MIC95 [16]: 1 µM; MIC95 [2]: 0.5 µM; MIC95 [3]: > 128 µM; MIC95 [5]: > 128 µM; MIC95 [6]: 1 µM; MIC95 [11]: > 128 µM; MBC>99.9 [14]: 1 µM; MIC95 [15, 25]: 2 µM
3 | H-AARIILRRRFR-NH2 | Unstable | 8 | 64 | 32 | > 128 | 16 | 128 | 208 to 222 | 14.8 | 13.4 | 64 | 32 | 32 | 32 | 32 | 128 | –
4 | H-AARIILRNRFR-NH2 | Unstable | 16 | > 128 | > 128 | > 128 | 32 | 128 | 208 to 222 | 9.33 | 2 | > 128 | > 128 | 32 | 64 | 32 | – | –
5 | H-AARIILRWRFR-NH2 | – | 2 | 4 | 1 | 8 | 2 | 8 | 208 to 222 | 94.1 | 215 | 4 | 2 | 4 | 4 | 2 | 8 | Activity [18]: 65%; Wavelength of maximum dichroic band [19]: 200 nm; Activity [20]: Dose-dependent effect; MFC<=99.9 [21]: 8 µM; Activity [22]: 216 to 220 nm
6 | H-AARIILRPRFR-NH2 | Unstable | 16 | > 128 | > 128 | > 128 | 16 | 128 | – | 16 | 2 | > 128 | > 128 | 16 | 32 | 16 | – | Stability [8]: Unstable
7 | POLYMYXIN B | – | – | – | 32 | – | – | 4 | – | – | – | – | 32 | 2 | – | – | 16 | MIC95 [16]: 1 µM; MIC95 [2]: 1 µM; MIC95 [3]: 8 µM; MIC95 [5]: 32 µM; MIC95 [6]: 0.5 µM; MIC95 [11]: > 128 µM; MFC (≥99.9% killing) [21]: 64 µM; MBC>99.9 [14]: 1 µM; MIC95 [15, 25]: 2 µM
8 | H-AARIILRDRFR-NH2 | Unstable | > 128 | > 128 | > 128 | > 128 | > 128 | > 128 | 208 to 222 | 2 | 2 | > 128 | > 128 | > 128 | – | > 128 | – | –
